Results reported in ChEMBL document CHEMBL3808280, “GroEL/ES inhibitors as potential antibiotics” (Bioorg Med Chem Lett, 2016).

How the values were obtained:
[1] = test system: Klebsiella pneumoniae subsp. pneumoniae; assay: Antibacterial activity against multidrug resistant Klebsiella pneumoniae subsp. pneumoniae NCTC 9633 (ATCC 13883) assessed as reduction in bacterial growth incubated for 6 to 8 hrs; format: functional, organism-based
Outline: (§1)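 Broth proliferation assay. S. aureus and MRSA grown in ATCC Medium 18, other pathogens in Brain Heart Infusion. Stagnant incubation at 37°C under breathable seal. OD600 read at mid-log (6-8 h) and corrected with bacteria-free baseline plates. EC50 by variable-slope nonlinear fit, at least triplicate.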

Enterobacter cloacae = assay: Antibacterial activity against multidrug resistant Enterobacter cloacae subsp. cloacae CDC 442-68 (ATCC 13047) assessed as reduction in bacterial growth incubated for 6 to 8 hrs; format: functional, organism-based; outline: as §1
Staphylococcus aureus [2] = assay: Antibacterial activity against methicillin susceptible Staphylococcus aureus subsp. aureus Seattle 1945 (ATCC 25923) assessed as reduction in bacterial growth incubated for 6 to 8 hrs
HSP60/HSP10 [3] = molecular target: T1, HSP60/HSP10 (Homo sapiens, UniProt P10809); assay: Inhibition of human HSP60/HSP10 expressed in Escherichia coli Rosetta2(DE3) cells assessed as reduction in denatured pig heart MDH ATPase activity by malachite green dye based assay
T1 sequence (P10809 whole entry): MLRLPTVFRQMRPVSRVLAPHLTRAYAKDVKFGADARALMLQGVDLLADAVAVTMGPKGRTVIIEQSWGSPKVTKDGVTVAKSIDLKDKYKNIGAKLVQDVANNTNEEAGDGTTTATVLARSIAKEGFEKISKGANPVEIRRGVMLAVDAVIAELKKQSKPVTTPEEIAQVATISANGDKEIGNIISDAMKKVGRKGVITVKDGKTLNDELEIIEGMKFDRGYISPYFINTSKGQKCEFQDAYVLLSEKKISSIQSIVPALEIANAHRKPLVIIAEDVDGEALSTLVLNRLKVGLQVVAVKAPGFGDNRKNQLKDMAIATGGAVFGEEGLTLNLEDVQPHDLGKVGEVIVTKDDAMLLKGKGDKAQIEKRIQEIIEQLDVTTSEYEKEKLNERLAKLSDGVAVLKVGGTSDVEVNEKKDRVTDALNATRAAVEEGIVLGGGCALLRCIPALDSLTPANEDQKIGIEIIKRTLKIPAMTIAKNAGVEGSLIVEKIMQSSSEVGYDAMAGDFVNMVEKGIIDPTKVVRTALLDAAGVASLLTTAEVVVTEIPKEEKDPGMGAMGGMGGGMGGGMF
T1 sequence (P61604 whole entry, further chain): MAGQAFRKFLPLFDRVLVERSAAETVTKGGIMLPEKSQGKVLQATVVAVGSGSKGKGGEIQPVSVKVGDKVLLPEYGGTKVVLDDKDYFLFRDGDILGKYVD

HSP60/HSP10 [4] = molecular target: T1, HSP60/HSP10; assay: Inhibition of human HSP60/HSP10 expressed in Escherichia coli Rosetta2(DE3) cells assessed as inhibition of denatured pig heart MDH refolding by measuring reduction in NADH production incubated for 60 mins by micro plate reader analysis
Outline: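 Pig heart MDH was denatured in guanidine-HCl (dMDH) and complexed with HSP60, then HSP10, in Tris pH 7.4/KCl/MgCl2/DTT buffer. EDTA quench (100 mM final); refolded MDH activity was followed with mesoxalate/NADH at 340 nm.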

E. coli GroEL/ES [5] = molecular target: T2, E. coli GroEL/ES (Escherichia coli, UniProt P0A6F5); assay: (§2) Inhibition of Escherichia coli GroEL/GroES using Escherichia coli GroEL expressed in Escherichia coli DH5alpha cells and Escherichia coli GroES expressed in Escherichia coli BL21(DE3) cells assessed as inhibition of denatured rhodanese refolding by measuring reduction in thiocyanate production incubated for 60 mins by micro plate reader analysis
T2 sequence (P0A6F5 whole entry, looked up): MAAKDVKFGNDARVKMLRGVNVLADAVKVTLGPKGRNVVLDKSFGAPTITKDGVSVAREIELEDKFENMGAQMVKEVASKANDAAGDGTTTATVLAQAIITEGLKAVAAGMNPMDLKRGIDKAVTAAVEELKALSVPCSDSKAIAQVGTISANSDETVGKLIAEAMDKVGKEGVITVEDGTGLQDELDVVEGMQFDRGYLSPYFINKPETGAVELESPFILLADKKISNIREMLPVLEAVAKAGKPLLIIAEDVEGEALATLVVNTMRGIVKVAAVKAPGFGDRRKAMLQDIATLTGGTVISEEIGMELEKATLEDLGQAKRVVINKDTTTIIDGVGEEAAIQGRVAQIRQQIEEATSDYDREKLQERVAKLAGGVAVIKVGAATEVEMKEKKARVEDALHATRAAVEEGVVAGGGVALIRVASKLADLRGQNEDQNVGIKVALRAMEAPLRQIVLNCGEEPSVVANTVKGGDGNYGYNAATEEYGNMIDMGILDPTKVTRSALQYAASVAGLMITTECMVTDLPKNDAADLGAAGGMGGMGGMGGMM
Outline: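 Urea-denatured rhodanese bound to GroEL/GroES in folding buffer containing thiosulfate. After 60 min at 37°C, thiocyanate reaction (KCN, thiosulfate, phosphate) run, then formaldehyde quench and ferric nitrate added. Fe(SCN)3 read at 460 nm after 15 min RT, with protein-free baseline plates.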

Bacillus subtilis = assay: Antibacterial activity against Bacillus subtilis 168 assessed as reduction in bacterial growth incubated for 6 to 8 hrs; format: functional, organism-based; settings: subsp. subtilis str. 168
Enterococcus faecium = assay: Antibacterial activity against multidrug resistant Enterococcus faecium NCTC 7171 (ATCC 19434) assessed as reduction in bacterial growth incubated for 6 to 8 hrs; format: functional, organism-based; outline: as §1
E. coli GroEL/ES [6] = molecular target: T2, E. coli GroEL/ES; assay: as §2, with “pig heart MDH” for “rhodanese”, “NADH” for “thiocyanate”
Outline: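 Denatured MDH (guanidine-HCl/DTT, 30 min RT) bound to GroEL with GroES in Tris pH 7.4, KCl, MgCl2, DTT buffer. 60 min at 37°C, EDTA quench to 100 mM. Refolded MDH activity read with mesoxalate/NADH at 340 nm. Log-averaged IC50 from replicates.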

E. coli GroEL/ES [7] = molecular target: T2, E. coli GroEL/ES; assay: Inhibition of Escherichia coli GroEL/GroES using Escherichia coli GroEL expressed in Escherichia coli DH5alpha cells and Escherichia coli GroES expressed in Escherichia coli BL21(DE3) cells assessed as reduction in native refolded rhodanese-mediated thiocyanate production by micro plate reader analysis
E. coli GroEL/ES [8] = molecular target: T2, E. coli GroEL/ES; assay: Inhibition of Escherichia coli GroEL/GroES using Escherichia coli GroEL expressed in Escherichia coli DH5alpha cells and Escherichia coli GroES expressed in Escherichia coli BL21(DE3) cells assessed as reduction in pig heart native refolded MDH-mediated NADH production by micro plate reader analysis
Outline: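 Native MDH counter-screen. GroEL/ES-dMDH refolding run 60 min at 37°C, then EDTA-quenched without compound. IC50 averaged from at least triplicate.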

HEK293 = assay: Cytotoxicity against HEK293 cells assessed as reduction in cell viability after 48 hrs by alamar blue assay; format: cell-based; settings: Homo sapiens, HEK293, 48 h
Escherichia coli [9] = assay: Antibacterial activity against Escherichia coli DH5alpha assessed as reduction in bacterial growth incubated for 6 to 8 hrs; format: functional, organism-based; settings: DH5[alpha]
Acinetobacter baumannii = assay: Antibacterial activity against multidrug resistant Acinetobacter baumannii 2208 (ATCC 19606) assessed as reduction in bacterial growth incubated for 6 to 8 hrs; format: functional; outline: as §1
Escherichia coli [10] = assay: Antibacterial activity against acrB-deficient Escherichia coli MC4100 assessed as reduction in bacterial growth incubated for 6 to 8 hrs; format: functional, organism-based
Staphylococcus aureus [11] = assay: Antibacterial activity against methicillin resistant Staphylococcus aureus subsp. aureus HPV107 (ATCC BAA-44) assessed as reduction in bacterial growth incubated for 6 to 8 hrs; format: functional, organism-based; outline: as §1
Escherichia coli [12] = assay: Antibacterial activity against Escherichia coli SM101 assessed as reduction in bacterial growth incubated for 12 hrs by UV-Vis spectrophotometric analysis; format: functional, organism-based; settings: SM101, 12 h
[13] = Cytotoxicity against human THLE3 cells assessed as reduction in cell viability after 48 hrs by alamar blue assay; format: cell-based; settings: THLE3, 48 h
Pseudomonas aeruginosa = assay: Antibacterial activity against multidrug resistant Pseudomonas aeruginosa NCTC 10332 (ATCC 10145) assessed as reduction in bacterial growth incubated for 6 to 8 hrs; format: functional, organism-based; outline: as §1

Compound	EC50 [1]	EC50 (Enterobacter cloacae)	EC50 (Staphylococcus aureus [2])	IC50 (HSP60/HSP10 [3])	IC50 (HSP60/HSP10 [4])	IC50 (E. coli GroEL/ES [5])	EC50 (Bacillus subtilis)	EC50 (Enterococcus faecium)	IC50 (E. coli GroEL/ES [6])	IC50 (E. coli GroEL/ES [7])	IC50 (E. coli GroEL/ES [8])	EC50 (HEK293)	EC50 (Escherichia coli [9])	EC50 (Acinetobacter baumannii)	EC50 (Escherichia coli [10])	EC50 (Staphylococcus aureus [11])	EC50 (Escherichia coli [12])	EC50 [13]	EC50 (Pseudomonas aeruginosa)
O=c1c([N+](=O)[O-])c(Cl)c2ccccc2n1Cc1ccccc1	> 100 µM	> 100 µM	> 100 µM	> 250 µM	2.8 µM	22 µM	2.8 µM	> 100 µM	5.4 µM	> 100 µM	> 62.5 µM	17 µM	> 100 µM	> 100 µM	> 100 µM	21 µM	> 100 µM	3.6 µM	> 100 µM
CCCCCCCCCC(=O)N[C@@H](Cc1c[nH]c2ccccc12)C(=O)N[C@@H](CC(N)=O)C(=O)N[C@@H](CC(=O)O)C(=O)N[C@@H]1C(=O)NCC(=O)N[C@@H](CCCN)C(=O)N[C@@H](CC(=O)O)C(=O)N[C@H](C)C(=O)N[C@@H](CC(=O)O)C(=O)NCC(=O)N[C@H](CO)C(=O)N[C@@H]([C@H](C)CC(=O)O)C(=O)N[C@@H](CC(=O)c2ccccc2N)C(=O)O[C@@H]1C [DAPTOMYCIN]	> 100 µM	> 100 µM	5.7 µM					33 µM						> 100 µM		5.7 µM			> 100 µM
COc1cc(/C=C2/C(=N)N3N=C(CC(C)C)SC3=NC2=O)ccc1OC(=O)c1ccc(F)cc1	> 100 µM	> 100 µM	> 100 µM	> 250 µM	26 µM	25 µM	13 µM	> 100 µM	24 µM		> 62.5 µM	> 100 µM	> 100 µM	> 100 µM	> 100 µM	> 100 µM	25 µM	> 100 µM	> 100 µM
CC1(C)S[C@@H]2[C@H](NC(=O)[C@H](N)c3ccccc3)C(=O)N2[C@H]1C(=O)O [AMPICILLIN]	89 µM	> 100 µM	0.059 µM					0.63 µM						2.5 µM		76 µM			27 µM
O=C(NCCO)Nc1ccc2nc(-c3ccco3)c(-c3ccco3)nc2c1	> 100 µM	> 100 µM	> 100 µM	> 250 µM	15 µM	2.6 µM	> 100 µM	> 100 µM	6.5 µM	1.4 µM	> 62.5 µM	> 100 µM	> 100 µM	> 100 µM	> 100 µM	> 100 µM	> 100 µM	> 100 µM	> 100 µM
O=C(N[C@H](CO)[C@H](O)c1ccc([N+](=O)[O-])cc1)C(Cl)Cl [CHLORAMPHENICOL]	1.4 µM	2.2 µM	2.2 µM					2.1 µM						65 µM		2.3 µM			16 µM
O=C(Nc1ccc2nc(-c3ccco3)c(-c3ccco3)nc2c1)N1CCCC1	> 100 µM	> 100 µM	> 100 µM	> 250 µM	13 µM	2.4 µM	> 100 µM	> 100 µM	4.7 µM	2.1 µM	> 62.5 µM	> 100 µM	> 100 µM	> 100 µM	> 100 µM	> 100 µM	> 100 µM	> 100 µM	> 100 µM
